Rtt109 HAT inh – blocks Candida albicans Rtt109/Vps75 acetyltransferase activity | purified Rtt109/Vps75, ThioGlo CoA-SH fluorescence, 4 h | inhibition, % at 34.9 µM | 330,000 compounds, 0.16% hits;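 active = inhibition of at least 50% in every replicate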
S100A4 inh HTS – blocks human S100A4 binding to myosin IIA peptide; S100A4/TAMRA-MyoIIA peptide fluorescence polarization; inhibition, % at 10.7 µM; 360,000 compounds, 0.14% hits;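 active = mean inhibition of at least 70% across replicates, with every replicate also reaching that level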
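Material: human S100A4 monomer with TAMRA-labelled myosin IIA peptide; buffer or medium: HEPES pH 7.2 with CaCl2, KCl, NaCl, DTT, Triton; compound dosing: one concentration per compound; schedule: 5 min incubation before reading; benchmarks: neutral control DMSO, positive control TFP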
miR122 inh – miR-122 inhibition in Huh7 cells. Huh7 miR-122 Renilla luciferase sensor, 48 h; neutral wells = 0, positive control = 100. 340,000 compounds, 0.3% hits. activation (reporter increase), % at 12.5 µM. AID 602342;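 active = mean replicate activation score at least 90 and every replicate individually at or above 90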;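 note: higher luciferase means less miR-122 activity so hits act as miR-122 inhibitors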
ERAP1 HTS inh – ERAP1 (human) enzyme inhibition; 340,000 compounds, 0.15% hits; inhibition, % at 10.7 µM; Q9NZ08; recombinant ERAP1, Leu-AMC fluorescence, 60 min;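 active = mean replicate inhibition of at least 30%, or all replicates individually reaching that 30% level; inactive = mean below 30% and not every replicate reaching it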
AF4-AF9 inh – blocks AF4 peptide binding to human AF9. inhibition, % at 10 µM. AlphaScreen, biotin-AF4 peptide binding to FLAG-AF9. 350,000 compounds, 0.47% hits;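 active = every replicate reaching a set inhibition limit, whatever the replicate mean, cut at about 25% in these data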
Hits are given with their value; . = inactive; / = no result given; ! = not confirmed by another sample. A selection: hits, their analogues and other compounds. The true share with any hit is near 0.86%.

SMILES	Rtt109 HAT inh	S100A4 inh HTS	miR122 inh	ERAP1 HTS inh	AF4-AF9 inh
O=S(=O)(Nc1ccc(NS(=O)(=O)c2ccccc2)cc1)c1ccccc1	/	.	/	.	.
COCC#Cc1ccc2c(c1)O[C@@H](CN(C)C(=O)CC1CC1)[C@@H](C)CN([C@@H](C)CO)S2(=O)=O	/	.	.	.	.
Oc1ccc(N=Nc2ccc3ccccc3c2)cc1	.	.	/	.	25.8
CC(C)NC(=O)Nc1ccc2c(c1)C(=O)N([C@H](C)CO)C[C@@H](C)[C@H](CN(C)Cc1ccc3c(c1)OCO3)OCCCC[C@@H](C)O2	/	/	.	/	/
CCOC(=O)N1CCN(Cc2cc(Cl)c3cccnc3c2O)CC1	/	.	/	.	70
CCOc1ccc(-c2nc(C#N)c(N3CCN(Cc4ccccc4)CC3)o2)cc1	.	.	.	.	52.9
C[C@@H]1CN([C@@H](C)CO)C(=O)Cc2cc(N(C)C)ccc2O[C@H]1CN(C)Cc1ccc(-c2ccccc2)cc1	/	.	.	.	74
COC(=O)c1sccc1NC(=O)C1CC(C)=C(C)CC1C(=O)O (stereo unspecified)	.	.	/	.	30.2
CCCCCCCCCCCCCCCC[N+](C)(C)CCl	.	.	.	88.1	.
CC(=O)N1CCSc2ccc(S(=O)(=O)NCCc3ccc(Cl)cc3)cc21	.	.	93.9	.	.
Cn1ccsc1=NC(=O)c1ccc([N+](=O)[O-])o1	.	.	.	.	.
C[C@H](CO)N1C[C@H](C)[C@@H](CN(C)C(=O)Cc2ccccc2)Oc2cc(C#CC3CCCC3)ccc2S1(=O)=O	/	.	.	.	.
COc1cccc2c1Oc1ncccc1N(C(=O)CCC(=O)NCc1ccc(F)cc1)C2	51	.	.	.	.
Cc1cc(S(=O)(=O)Nc2ccc3ccccc3c2)c(C)s1	.	.	540	.	.
CC(C)N1C(=O)CC(Nc2ccc(N3CCOCC3)cc2)C1=O (stereo unspecified)	.	/	183	/	/
COCCn1c(SCC(=O)N2CCCC2)nnc1-c1ccoc1C	.	/	.	/	/
O=C(c1ccncc1)N1C[C@@H]2[C@H](c3ccccc31)[C@@H](CO)N2C(=O)Nc1ccc(F)cc1	/	.	.	.	.
COc1ccc(NC(=O)N(C)C[C@@H]2Oc3ccc(NS(=O)(=O)c4ccc(F)cc4)cc3CC(=O)N([C@@H](C)CO)C[C@H]2C)cc1	/	.	.	.	.
Fc1ccc(N2CCN(C3=Nc4cccc5cccc3c45)CC2)cc1	.	.	/	.	32
CO[C@@H]1CN(C)C(=O)c2ccc(NC(=O)NC(C)C)cc2OC[C@@H](C)N(Cc2cncnc2)C[C@H]1C	/	/	.	/	/
CCOc1ccc(NCc2cccn2-c2nnc(N3CCC(C(=O)NCCCN4CCCCC4)CC3)s2)cc1	.	.	.	.	33.1
COc1cc(O)c(C(CCN2CCCC2)c2ccc(N(C)C)cc2)c(OC)c1 (stereo unspecified)	.	.	.	/	39
COc1ccc(O)c(C(=O)c2cc(C#N)c(=O)n(-c3ccc(Cl)cc3)c2)c1	.	.	/	/	29.2
CN1/C(=C\C=C2/C(=O)Oc3ccccc3C2=O)C(C)(C)c2ccccc21	/	178.1	/	.	.
C[C@@H]1CN([C@H](C)CO)C(=O)Cc2cc(N(C)C)ccc2O[C@H]1CN(C)Cc1ccc(C(=O)O)cc1	/	.	.	.	.
SMILES	Rtt109 HAT inh	S100A4 inh HTS	miR122 inh	ERAP1 HTS inh	AF4-AF9 inh
CCn1cnc2cc(NCc3ccc(N(C)C)cc3)ccc21	.	.	.	/	.
O=C(CN1CCOCC1)NCC[C@H]1CC[C@@H](NC(=O)Nc2ccc(Cl)cc2)[C@H](CO)O1	/	.	/	.	.
O=C(C1CC1)N1CCCCN2[C@H](CO)[C@@H](c3ccc(C#CC4CC4)cc3)[C@H]2C1	/	.	.	.	.
Cc1ccc(NC(=O)Cn2sc3nc(C)cc(C)c3c2=O)c(Cl)c1	154.2	.	.	/	.
Cc1ccc(S(=O)(=O)N/N=C/c2cc(Br)ccc2O)cc1	.	.	.	.	30
C[C@@H]1CN([C@@H](C)CO)C(=O)Cc2cc(NS(=O)(=O)c3cn(C)cn3)ccc2O[C@H]1CN(C)S(=O)(=O)c1ccccc1	/	.	.	.	.
C[C@@H](c1ccccc1)N1C[C@H](COCc2ccccc2)Oc2cc(N3CC[C@H](N(C)C)C3)ccc2S1(=O)=O	/	.	/	.	25.9
CN(C)CCCNC(=O)C[C@@H]1CC[C@@H](NC(=O)c2ccccc2F)[C@@H](CO)O1	/	.	/	.	.

Screens: PubChem BioAssay, Broad Institute
